≈ marks a conversion by molar mass, not a printed value.
Experiments:
Human alphaherpesvirus 1 [1] = assay: Antiviral activity against HSV1 infected in african green monkey Vero cells after 6 hrs by plaque reduction assay; assay type: functional; design: scale not given: the % may be the effect or the level left
Outline: (§1)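 Modified plaque reduction in 96-well trays with no thickening overlay. Compounds dissolved in DMSO and diluted into medium, then serially diluted and added in triplicate to confluent Vero monolayers. Titred HSV-1 added in medium with 10% calf serum. Incubated 6 h at 37 °C, 5% CO2. Cells fixed with 3.7% formaldehyde and examined visually. The end-point concentration was taken from the dilution series.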

Human alphaherpesvirus 1 [2] = assay: Antiviral activity against HSV1 infected in african green monkey Vero cells assessed as minimum antiviral concentration after 6 hrs; assay type: functional; outline: as §1
Vero = assay: Cytotoxicity against african green monkey Vero cells assessed as loss of monolayer present around the plaques; assay type: cell-based; settings: Chlorocebus sabaeus
Outline: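 Vero monolayers in serial-dilution trays with HSV-1, run in triplicate, 6 h at 37 °C, 5% CO2. Cells fixed with 3.7% formaldehyde and examined visually. IC50 is the concentration giving about 50% loss of the monolayer around HSV-1 plaques.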

[3] = test system: Human immunodeficiency virus 1; assay: Antiviral activity against HIV1 infected in human CEM cells assessed as protection against virus-induced cytopathic effect after 6 days by XTT assay; assay type: functional, organism-based; settings: Human immunodeficiency virus 1, CCRF-CEM, 144 h
Outline: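 CEM T4 lymphocytes received serially diluted compounds (DMSO stock diluted 1:100 in medium, 1:200 final dilution), then HIV-1. Incubated 6 days at 37 °C, 5% CO2. Formazan read spectrophotometrically after XTT, with microscopic check for viable cells. EC50 is the concentration giving 50% protection against the HIV cytopathic effect. AZT-treated wells served as positive control.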

CCRF-CEM = assay: Cytotoxicity against […] human CEM cells after 6 days by XTT assay; assay type: cell-based; settings: 144 h
Outline: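 Uninfected CEM cultures given serial compound dilutions (DMSO, 1:200 final dilution). Incubated 6 days at 37 °C, 5% CO2, then read by XTT formazan. IC50 is the molar concentration causing 50% inhibition of cell growth.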

[4] = Therapeutic index, ratio of IC50 for human CEM cells to EC50 for HIV1; assay type: cell-based, CCRF-CEM; settings: read-out: Ratio IC50/EC50
Outline: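 CEM T4 lymphocytes, with or without HIV-1, were incubated with serially diluted compounds (DMSO solution diluted 1:100 in medium; 1:200 final dilution after cells and virus were added) at 37 °C in 5% CO2 for 6 days. Controls were untreated and AZT-treated. Read-out was XTT formazan, measured spectrophotometrically plus microscopy. EC50 is 50% protection from cytopathic effect; IC50 is 50% growth inhibition in uninfected cultures.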

Escherichia coli [5] = assay: Antibacterial activity against Escherichia coli MTCC 41 after 12 to 16 hrs by turbidity assay; assay type: functional
Outline: (§2)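 Broth dilution MIC in LB broth. Tubes inoculated, incubated 12–16 h and scored by eye for turbidity (growth) versus clear (no growth).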

Escherichia coli [6] = assay: Antibacterial activity against Escherichia coli MTCC 41 at 128 mg/ml after 16 hrs by disk diffusion test; assay type: functional; design: dose or concentration left out as unconfirmed; settings: MTCC 41, 16 h, read-out: IZ
Escherichia coli [7] = assay: Antibacterial activity against Escherichia coli MTCC 41 at 64 mg/ml after 16 hrs by disk diffusion test; assay type: functional; design: dose or concentration left out as unconfirmed; settings: MTCC 41, 16 h, read-out: IZ
Staphylococcus aureus [8] = assay: Antibacterial activity against Staphylococcus aureus MTCC 1144 after 12 to 16 hrs by turbidity assay; assay type: functional; outline: as §2
Staphylococcus aureus [9] = assay: Antibacterial activity against Staphylococcus aureus MTCC 1144 at 128 mg/ml after 16 hrs by disk diffusion test; assay type: functional; design: dose or concentration left out as unconfirmed; settings: MTCC 1144, 16 h, read-out: IZ
Staphylococcus aureus [10] = assay: Antibacterial activity against Staphylococcus aureus MTCC 1144 at 64 mg/ml after 16 hrs by disk diffusion test; assay type: functional; settings: MTCC 1144, 16 h, read-out: IZ
Outline: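 Disk diffusion (zone of inhibition). Bacterial isolate spread evenly over an agar plate. A filter disk carrying a known amount of compound was placed on the surface and the compound left to diffuse. The inhibition zone in the lawn was read after 16 h incubation.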

Pseudomonas putida [11] = assay: Antibacterial activity against ampicillin-resistant Pseudomonas putida MTCC 1072 after 12 to 16 hrs by turbidity assay; assay type: functional; outline: as §2
Pseudomonas putida [12] = assay: Antibacterial activity against ampicillin-resistant Pseudomonas putida MTCC 1072 at 128 mg/ml after 16 hrs by disk diffusion test; assay type: functional; design: dose or concentration left out as unconfirmed; settings: MTCC 1072, 16 h, read-out: IZ
Pseudomonas putida [13] = assay: Antibacterial activity against ampicillin-resistant Pseudomonas putida MTCC 1072 at 64 mg/ml after 16 hrs by disk diffusion test; assay type: functional; design: dose or concentration left out as unconfirmed; settings: MTCC 1072, 16 h, read-out: IZ

OC[C@H]1O[C@@H](Sc2nc3sc4c(c3c(=S)[nH]2)CCCCC4)[C@@H](O)[C@@H]1O
Activity (Human alphaherpesvirus 1 [1]): 24% | MAC (Human alphaherpesvirus 1 [2]): 0.21 µM | IC50 (Vero): > 1.46 µM | EC50 [3]: > 100 µM | IC50 (CCRF-CEM): > 100 µM | selectivity ratio [4]: > 1 | MIC (Escherichia coli [5]): 128 µg/mL (≈ 320 µM) | zone of inhibition (Escherichia coli [6]): > 3 mm | zone of inhibition (Escherichia coli [7]): > 2 mm | MIC (Staphylococcus aureus [8]): 128 µg/mL (≈ 320 µM) | zone of inhibition (Staphylococcus aureus [9]): > 3 mm | zone of inhibition at 64000 µg/mL (Staphylococcus aureus [10]): > 2 mm | MIC (Pseudomonas putida [11]): 128 µg/mL (≈ 320 µM) | zone of inhibition (Pseudomonas putida [12]): > 3 mm | zone of inhibition (Pseudomonas putida [13]): > 2 mm
